This note sets out measurements from ChEMBL document CHEMBL3797091, “Part 2. Notch-sparing γ-secretase inhibitors: The study of novel γ-amino naphthyl alcohols” (Bioorg Med Chem Lett, 2016).

In brackets after ≈: the same amount, converted by molar mass. Activity calls are given as the source filed them. The rule behind the calls is not given here.

The target of series [1] is T1, Gamma-secretase (Homo sapiens) (UniProt Q96BI3+Q9NZ42+Q8WW43+P49768+Q92542+P49810). The experiment in a line: Inhibition of human gamma secretase mediated amyloid beta (1 to 40) production expressed in CHO cells at 100 uM using APP based Flag-C-100 as substrate after 4 hrs by ELISA. The class given is cell-based. Summed up:
(§1)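 Enzyme: γ-secretase complex purified from CHO cells stably overexpressing all four human components. Substrate: recombinant APP-based C-100 FLAG. Reaction in 0.2% CHAPSO/HEPES, pH 7.5, at 37°C for 4 h, with compounds in DMSO (1% DMSO final). Stopped with 0.5% SDS. Aβ40 measured by commercial ELISA.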

Series [2] addresses T1, Gamma-secretase (Homo sapiens). The experiment in a line: Inhibition of human gamma secretase mediated notch 1 processing by Western blot analysis. It is filed as protein-complex assay.
Series [3] has the same target. The experiment in a line: Inhibition of human gamma secretase mediated amyloid beta (1 to 40) production expressed in CHO cells at 50 uM using APP based Flag-C-100 as substrate after 4 hrs by ELISA. It is filed as cell-based. Summed up:
as §1

For series [4] the target is unchanged. The experiment in a line: Inhibition of gamma secretase (unknown origin)-mediated amyloid beta (1 to 42) production at 100 uM by cell based assay.
Series [5] shares this target. The experiment in a line: Inhibition of gamma secretase (unknown origin)-mediated amyloid beta (1 to 42) production at 30 uM by cell based assay.
Series [6] can be described thus: Metabolic stability in rat liver microsomes assessed as parent compound remaining after 60 mins. The class given is ADME. Conditions: read-out: Stability.
In series [7] the target is T1, Gamma-secretase (Homo sapiens). The experiment in a line: Inhibition of human gamma secretase mediated amyloid beta 42 production expressed in CHO cells at 100 uM using APP based Flag-C-100 as substrate after 4 hrs by ELISA. It is filed as cell-based.
A short description of series [8]: Solubility of compound in PBS buffer at pH 7.4. It is filed as physicochemical.
The nature of series [9]: Plasma protein binding in human. Conditions: read-out: PPB (converted). It is filed as ADME, cell-free.
The nature of series [10]: Lipophilicity, log D of the compound. It is filed as physicochemical. Conditions: octanol/water.
Series [11] can be described thus: Metabolic stability in human liver microsomes assessed as parent compound remaining after 60 mins. It is filed as ADME. Conditions: read-out: Stability.
Series [12] is described as follows: Permeability of the compound across apical to basolateral side. The class given is ADME. Conditions: not told; read-out: permeability.
The target in a further series is Gamma-secretase. The experiment in a line: Inhibition of gamma secretase (unknown origin)-mediated notch processing by cell based assay. More on the design: species or system Homo sapiens.
Series [13] concerns the target T1, Gamma-secretase (Homo sapiens). The experiment in a line: Inhibition of gamma secretase (unknown origin)-mediated amyloid beta (1 to 40) production at 100 uM by cell based assay.

As for `CC(C)N(CCC(O)c1cc2ccccc2o1)Cc1ccccc1` (racemic), the inhibition in series [1] was 0%.
With `CC(C)N(CCC(O)c1cccc(Oc2ccccc2)c1)Cc1ccccc1` (racemic), the inhibition in [1] was 30%. Further, the inhibition entry in series [2] was “inactive”.
In the case of `CC(C)N(CCC(O)c1ccc2ccccc2c1)Cc1ccc(C#N)cc1` (racemic), the inhibition in series [1] came to 19%.
Turning to `CCC(CC)(CN(Cc1ccccc1)C(C)C)C(=O)c1ccc2ccccc2c1`, in series [3], the inhibition was 40%.
Consider `COC(CCN(Cc1ccccc1)C(C)C)c1ccc2ccccc2c1` (racemic), for which the inhibition in [1] is 51%. For the same compound, the inhibition result in series [2] was “inactive”.
As for `CC(C)N(CCC(O)c1ccc2ccccc2c1)Cc1ccc(F)c(Cl)c1` (racemic), the inhibition in series [1] turned out to be 38%.
For the compound `CC(C)N(CCC(O)c1ccc2ccccc2c1)Cc1cc(F)cc(F)c1` (racemic), the inhibition in series [1] was determined as 54%. In addition, in series [2], the inhibition result is “Active”.
In turn, `COc1ccc(CN(CCC(O)c2ccc3ccccc3c2)C(C)C)cc1` (racemic) returned an inhibition in series [1] of 55%. For the same compound, the inhibition result in series [2] is “inactive”.
The matching figures for `CC(C)N(CCC(O)c1ccccc1)Cc1ccccc1` (racemic): 10% and “Active”.
As for `CC(C)N(CCC(O)c1ccc2ccccc2c1)Cc1ccc(Cl)c(Cl)c1` (racemic), the inhibition in [1] is 60%. For the same compound, in series [2], the inhibition entry was “inactive”.
`CC(C)N(CCC(O)c1ccc2ccccc2c1)Cc1ccc(F)c(F)c1` (racemic): the figures for the inhibition in series [1] and in [4] were 64% and 23%, respectively. In series [2], the inhibition entry is “inactive”.
`OC(CCN1CCN(c2ccc(F)cc2)CC1)c1ccc2ccccc2c1` (racemic) had an inhibition in series [1] of 61%. Further, the inhibition result in series [2] is “inactive”.
As for `CC(C)(C)N(CCC(O)c1ccc2ccccc2c1)Cc1ccccc1` (racemic), the inhibition in [1] was 0%.
As for `CC(C)N(CCC(O)c1ccc2ccccc2c1)c1ccccc1` (racemic), the inhibition in series [1] came out at 68%. Also, the inhibition result in [2] was “Active”.
`CC(C)CN(CCC(O)c1ccc2ccccc2c1)Cc1ccccc1` (racemic) returned an inhibition in series [1] of 0%.
Compound `CC(C)N(CCC(O)c1cc(F)cc(Cl)c1)Cc1ccccc1` (racemic) returned an inhibition in series [1] of 30%. In addition, the inhibition entry in [2] was “Active”.
As to `CC(C)N(CCC(O)c1cc(C(F)(F)F)cc(C(F)(F)F)c1)Cc1ccccc1` (racemic), the inhibition in series [1] turned out to be 15%; in series [5], 81%. For the same compound, the inhibition entry in series [2] was “Active”.
Consider `CN(CCC(O)c1ccc2ccccc2c1)Cc1ccccc1` (racemic), for which, in series [1], the inhibition worked out at 15%. Also, the inhibition result in [2] is “inactive”.
In [1], `OC(CCN1CCN(Cc2ccccc2)CC1)c1ccc2ccccc2c1` (racemic) had an inhibition of 15%. Moreover, in [2], the inhibition entry is “inactive”.
With `OC(CCN(Cc1ccccc1)Cc1ccccc1)c1ccc2ccccc2c1` (racemic), the inhibition in [1] was 32%.
On to `CCN(CCC(O)c1ccc2ccccc2c1)Cc1ccccc1` (racemic), for which the inhibition in [1] came out at 15%.
On the same count and under the same terms, the value for `CC(C)N(CCC(O)c1ccc(OC2CCCCO2)cc1)Cc1ccccc1` (racemic) was 0%.
`CC(C)N(Cc1ccccc1)CC(C)(C)C(O)c1ccc2ccccc2c1` (racemic) displayed an inhibition in series [1] of 72%. The inhibition entry in series [2] was “inactive”.
Compound `OC(CCN(Cc1ccccc1)C1CC1)c1ccc2ccccc2c1` (racemic) gave an inhibition in series [1] of 36%.
Consider `CC(C)N(CCC(O)c1ccc2ccccc2c1)Cc1ccccc1` (racemic), for which the remaining at 1 h in series [6] was 0%; in [11] it was 1%. In addition, the values for the inhibition in series [7], in [1] and in series [5] were 67%, 81% and 45%, respectively. The compound further returned a solubility in series [8] of 98 µM (≈ 32.7 µg/mL). The fraction unbound in [9] is 0.1. The pH-dependent lipophilicity (logD) in [10] worked out at 3.4. The Papp A→B in series [12] was 18.4 ×10⁻⁶ cm/s. The inhibition entry in series [2] was “inactive”. At Gamma-secretase, this compound yielded an IC50 of more than 100 µM.
In series [1], `CC(C)N(CCCC(O)c1ccc2ccccc2c1)Cc1ccccc1` (racemic) returned an inhibition of 18%. For the same compound, the inhibition result in series [2] was “Active”.
On the same counts, the results for `Cc1ccc(C(O)CCN(Cc2ccccc2)C(C)C)cc1F` (racemic) are 29% and “Active”.
In the case of `CCC(CC)(CN(Cc1ccccc1)C(C)C)C(O)c1ccc2ccccc2c1` (racemic), the inhibition in series [13] was determined as 80%; in series [1], 82%; in [4], 100%. In [2], the inhibition entry is “inactive”. At Gamma-secretase, the IC50 was more than 75 µM.
Turning to `CC(C)N(CCC(O)c1ccc(Oc2ccccc2)cc1)Cc1ccccc1` (racemic), the inhibition in [1] was 24%. Also, the inhibition result in series [2] was “inactive”.
With `CC(C)N(CCC(O)c1cccc2ccccc12)Cc1ccccc1` (racemic), the inhibition in [1] was found to be 46%. Further, the inhibition entry in series [2] was “inactive”.
The compound `OC(CCN1CCN(c2ccccc2)CC1)c1ccc2ccccc2c1` (racemic) showed an inhibition in series [1] of 0%. The inhibition entry in [2] is “inactive”.
On the same counts, the results for `CC(C)N(Cc1ccccc1)CC(O)c1ccc2ccccc2c1` (racemic) are 0% and “Active”.
Compound `CC(C)N(CCC(O)c1ccc2c(c1)OCO2)Cc1ccccc1` (racemic) returned an inhibition in series [1] of 0%.
In the case of `CC(C)N(CCC(O)c1ccc(OCc2ccccc2)cc1)Cc1ccccc1` (racemic), the inhibition in series [1] was determined as 31%. The inhibition entry in series [2] was “inactive”.
In the case of `CC(C)N(CCC(O)c1ccc2ccccc2c1)Cc1cccc(C#N)c1` (racemic), the inhibition in [1] was 7%.
With `CC(C)N(CCC(O)c1ccc(C(C)(C)C)cc1)Cc1ccccc1` (racemic), the inhibition in series [1] amounted to 72%; in series [5] it was 14%. Also, the inhibition result in series [2] is “Active”.
Take `OC(CCN1CCN(c2cccc(C(F)(F)F)c2)CC1)c1ccc2ccccc2c1` (racemic): the inhibition in series [7] worked out at 14%; in [1], 38%. The inhibition entry in [2] is “inactive”.
In turn, `CCC(CC)N(Cc1ccc(C(=O)O)cc1)S(=O)(=O)c1ccc(Cl)cc1` returned an IC50 against Gamma-secretase of 10 µM.
As to `COc1cc(CN(CCC(O)c2ccc3ccccc3c2)C(C)C)cc(OC)c1` (racemic), in series [1], the inhibition amounted to 17%. Besides, the inhibition result in series [2] was “inactive”.
In series [1], `COc1ccc(N2CCN(CCC(O)c3ccc4ccccc4c3)CC2)cc1` (racemic) registered an inhibition of 0%.
Turning to `CCC(CC)(CN(Cc1ccc(Cl)c(Cl)c1)C(C)C)C(O)c1ccc2ccccc2c1` (racemic), the inhibition in series [1] is 59%. For the same compound, the inhibition result in [2] was “inactive”.
The compound `CCC(CC)(CN(Cc1ccc(F)c(F)c1)C(C)C)C(O)c1ccc2ccccc2c1` (racemic) came in with an inhibition in series [1] of 69%. Moreover, the inhibition result in series [2] was “inactive”.
